Assay results from ChEMBL document CHEMBL3352013, “The design and synthesis of potent and selective inhibitors of Trypanosoma brucei glycogen synthase kinase 3 for the treatment of human african trypanosomiasis” (J Med Chem, 2014).

What was measured:
[1] = Inhibition of Trypanosoma brucei GSK3 using biotinylated GSP2 substrate by flashplate assay
Procedure, shortened: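 Radiometric Flashplate assay: 2.5 nM TbGSK3 short, 1 μM biotinylated GSP2, 1 μM ATP plus [γ-33P]-ATP. 10-point titration 30 μM to 0.3 nM final, 1% DMSO. IC50 averaged over two or more experiments; standard GW8510 used for reproducibility (MSR).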

[2] = target: Glycogen synthase kinase-3 (Homo sapiens, UniProt P49840+P49841); assay: Inhibition of human GSK3 using biotinylated GSP2 substrate by flashplate assay; assay type: protein assay
[3] = Selectivity ratio, ratio of IC50 for human GSK3 to IC50 Trypanosoma brucei GSK3
CDK2/Cyclin A2 = CDK2/Cyclin A2 (Homo sapiens, UniProt P24941); assay: Inhibition of human CDK2/cyclin A using Biotin-C6-PKTPKKAKKL substrate; assay type: protein-complex assay
[4] = Selectivity ratio, ratio of IC50 for human CDK2/cyclin A to IC50 for Trypanosoma brucei GSK3
[5] = tested on: Trypanosoma brucei brucei; assay: Trypanocidal activity against bloodstream stage of Trypanosoma brucei brucei assessed as inhibition of proliferation after 72 hrs; assay type: functional, organism-based
Procedure, shortened: (§1)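 Resazurin viability assay: 2 × 10³ cells/well (MRC5 in MEM + 10% FBS; bloodstream-form T. b. brucei in appropriate medium), compounds 50 μM to 0.5 nM, 37 °C, 5% CO₂ for 69 h, then resazurin 50 μM final for further 4 h; fluorescence read. Concentration giving 50% growth inhibition over 72 h; average of two or more experiments.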

MRC5 = assay: Cytotoxicity against human MRC5 cells assessed as growth inhibition after 72 hrs; assay type: cell-based; settings: MRC5, 72 h; procedure, shortened: as §1

| SMILES | IC50 [2] | Ratio IC50 [3] | IC50 (CDK2/Cyclin A2) | Ratio IC50 [4] | IC50 [1] | EC50 [5] | EC50 (MRC5) |
| --- | --- | --- | --- | --- | --- | --- | --- |
| COc1cccc(OC)c1C(=O)Nc1c[nH]nc1C(=O)Nc1ccccn1 | 940 nM | 2.9 | > 10000 nM | > 31 | 320 nM | > 50000 nM | > 50000 nM |
| COCCNC(=O)c1n[nH]cc1NC(=O)c1c(OC)cccc1OC | 300 nM | 8.8 | > 10000 nM | > 290 | 34 nM | 43000 nM | > 50000 nM |
| COc1cccc(OC)c1C(=O)Nc1c[nH]nc1C(=O)NCCN1CCCC1 | 660 nM | 2.1 | > 10000 nM | > 31 | 320 nM | > 50000 nM | > 50000 nM |
| COc1cccc(OC)c1C(=O)Nc1c[nH]nc1C(=O)NCc1ncccc1C | 870 nM | 6.2 | > 10000 nM | > 71 | 140 nM | > 50000 nM | > 50000 nM |
| CO[C@H]1CC[C@H](NC(=O)c2n[nH]cc2NC(=O)c2ncoc2-c2ccccc2)CC1 | 5 nM | 0.0058 | 22000 nM | 24 | 920 nM | > 50000 nM | 28000 nM |
| COc1cc(OC)c(C(=O)Nc2c[nH]nc2C(=O)N[C@H]2CC[C@H](OC)CC2)c(OC)c1 | 90 nM | 30 | 3100 nM | 1000 | 3 nM | 5900 nM | > 50000 nM |
| COC(=O)c1n[nH]cc1NC(=O)c1c(OC)cccc1OC | 4500 nM | 8.7 | > 10000 nM | > 19 | 520 nM | > 50000 nM | > 50000 nM |
| COc1cccc(OC)c1C(=O)Nc1c[nH]nc1C(=O)NCCN1CCOCC1 | 630 nM | 12 | > 10000 nM | > 190 | 54 nM | > 50000 nM | > 50000 nM |
| COc1cccc(OC)c1C(=O)Nc1c[nH]nc1C(=O)NCc1ccccn1 | 320 nM | 21 | > 10000 nM | > 670 | 15 nM | 20000 nM | > 50000 nM |
| CO[C@H]1CC[C@H](NC(=O)c2n[nH]cc2NC(=O)c2ccccc2Nc2cccc(C)c2C)CC1 | 30 nM | 0.45 |  |  | 66 nM | 5800 nM | 16000 nM |
| COc1cccc(OC)c1C(=O)Nc1c[nH]nc1C(=O)NC1CC1 | 220 nM | 18 | > 10000 nM |  | 12 nM | 19000 nM | > 50000 nM |
| COc1cccc(OC)c1C(=O)Nc1c[nH]nc1C(=O)NCCCN(C)C | 470 nM | 1.4 | > 10000 nM | > 30 | 330 nM | > 50000 nM | > 50000 nM |
| COc1cccc(OC)c1C(=O)Nc1c[nH]nc1C(=O)Nc1ccccc1 | 70 nM | 12 | 4300 nM | 720 | 6 nM | 11500 nM | > 50000 nM |
| COc1cccc(OC)c1C(=O)Nc1c[nH]nc1C(=O)NC1CCN(Cc2ccccc2)C1 (centres undefined) | 80 nM | 10 | > 10000 nM | > 1300 | 8 nM | 8900 nM | 38000 nM |
| COc1cccc(OC)c1C(=O)Nc1c[nH]nc1C(=O)NC1CCN(C(=O)OC(C)(C)C)CC1 | 140 nM | 23 | 4700 nM | 780 | 6 nM | 12000 nM | > 50000 nM |
| COc1cccc(OC)c1C(=O)Nc1c[nH]nc1C(=O)NC1CCC1 | 80 nM | 10 | 2400 nM | 300 | 8 nM | 12000 nM | > 50000 nM |
| COc1cccc(OC)c1C(=O)Nc1c[nH]nc1C(=O)NN1CCOCC1 | 450 nM | 5.6 | > 10000 nM | > 120 | 81 nM | 50000 nM | > 50000 nM |

Further lines, with some results ahead:

| IC50 [2] | Ratio IC50 [3] | IC50 (CDK2/Cyclin A2) | Ratio IC50 [4] | SMILES | IC50 [1] | EC50 [5] | EC50 (MRC5) |
| --- | --- | --- | --- | --- | --- | --- | --- |
| 8 nM | 0.0012 | 380 nM | 0.55 | CO[C@H]1CC[C@H](NC(=O)c2n[nH]cc2NC(=O)C2CCOCC2)CC1 | 690 nM | 32000 nM | > 50000 nM |
| < 5 nM | 0.25 | 14 nM |  | CO[C@H]1CC[C@H](NC(=O)c2n[nH]cc2NC(=O)c2ccccc2F)CC1 | 20 nM | 400 nM | 1000 nM |
| 140 nM | 0.35 | 820 nM | 2.1 | CO[C@H]1CC[C@H](NC(=O)c2n[nH]cc2NC(=O)Cc2ccccc2F)CC1 | 390 nM | 23000 nM | > 50000 nM |
| 42 nM | 0.42 | 2200 nM | 22 | CO[C@H]1CC[C@H](NC(=O)c2n[nH]cc2NC(=O)c2c(C)nc3ccccn23)CC1 | 100 nM | 2900 nM | 34000 nM |
| 70 nM | 35 | 1600 nM | 800 | COc1cccc(OC)c1C(=O)Nc1c[nH]nc1C(=O)N[C@H]1CC[C@H](O)CC1 | 2 nM | 6400 nM | 34000 nM |
| 50 nM | 50 | 1200 nM | 1200 | COc1cccc(OC)c1C(=O)Nc1c[nH]nc1C(=O)NC1CCCCC1 | 1 nM | 4100 nM | 35000 nM |
| 20 nM | 0.38 | 70 nM | 1.3 | CCc1ccccc1C(=O)Nc1c[nH]nc1C(=O)N[C@H]1CC[C@H](OC)CC1 | 53 nM | 2800 nM | 3400 nM |
| 20 nM | 20 | 2000 nM | 2000 | COc1cccc(OC)c1C(=O)Nc1c[nH]nc1C(=O)NC1CCCCCC1 | 1 nM | 4500 nM | 42000 nM |
| 210 nM | 0.42 | 850 nM | 1.7 | COc1ccccc1CC(=O)Nc1c[nH]nc1C(=O)N[C@H]1CC[C@H](OC)CC1 | 500 nM | 22000 nM | 40000 nM |
| 8 nM | 0.16 | 1000 nM | 2 | CO[C@H]1CC[C@H](NC(=O)c2n[nH]cc2NC(=O)C2CCC(F)(F)CC2)CC1 | 500 nM | 16000 nM | > 50000 nM |
| 120 nM | 30 | 1300 nM | 330 | COc1cccc(OC)c1C(=O)Nc1c[nH]nc1C(=O)Nc1ccncc1 | 4 nM | 8200 nM | > 50000 nM |
| 200 nM | 0.87 | 290 nM | 1.3 | CO[C@H]1CC[C@H](NC(=O)c2n[nH]cc2NC(=O)Cc2c(Cl)cccc2Cl)CC1 | 230 nM | 7300 nM | 3100 nM |
